Experimental data gathered from unrelated publications.
Compare with care: the assays were run in different laboratories.
Effect on: binding
CDK4 with cyclin D1: Cyclin-dependent kinase 4, with cyclin D1 (CDK4, Homo sapiens, UniProt P11802)
CDK4 with cyclin D3: Cyclin-dependent kinase 4, with cyclin D3 (CDK4, Homo sapiens, UniProt P11802)
CDK4: Cyclin-dependent kinase 4 (CDK4, Homo sapiens, UniProt P11802)

SMILES	target	test	setting	remaining binding [%]
Cc1ccc(NC(=O)c2ccnc(C(F)(F)F)c2)cc1-c1cc(OCCO)nc(N2CCOCC2)c1	CDK4 with cyclin D1	–	1 µM	97
CNS(=O)(=O)c1ccc(Nc2ncc(C(F)(F)F)c(N3CCC[C@](C)(O)C3)n2)c(C)c1	CDK4 with cyclin D3	competition with immobilised ligand	1 µM	33
COc1ccc2oc(-c3ccc4nc(N)oc4c3)c/c(=N\c3ccccc3NC(=O)CCN)c2c1	CDK4 with cyclin D3	–	1 µM	93
C[C@]1(O)CCCN(c2nc(Nc3ccc(S(=O)(=O)N[C@H]4CC[C@H](CN5CCN(c6ccc(C7CCC(=O)NC7=O)cc6F)CC5)CC4)cc3F)ncc2C(F)(F)F)C1 (stereo partly drawn)	CDK4	competition with immobilised ligand	1 µM	97
CN1CCN(C(=O)c2ccc(NC(=O)Nc3ccc(N(C)c4ccnc(Nc5ccc(CS(C)(=O)=O)cc5)n4)cc3)cc2)CC1	CDK4 with cyclin D1	–	1 µM	77
Cc1cc(S(=O)(=O)N[C@H]2CC[C@H](CN3CCN(c4ccc(C5CCC(=O)NC5=O)cc4F)CC3)CC2)ccc1Nc1ncc(C(F)(F)F)c(N2CCC[C@](C)(O)C2)n1 (stereo partly drawn)	CDK4 with cyclin D3	competition with immobilised ligand	1 µM	52
CCCCC(=O)Nc1ccc(-c2ccc3ncn(CCC)c(=O)c3c2)cn1	CDK4 with cyclin D3	competition with immobilised ligand	0.5 µM	95
C1=C/COCc2cc(ccc2OCCN2CCCC2)Nc2nccc(n2)-c2cccc(c2)COC/1	CDK4	–	0.1 µM	99
COc1ccc2[nH]c3c4[nH]c5ccc(OC)cc5c4c4c(c3c2c1)C(=O)NC4=O	CDK4	–	1 µM	100
